Measurements published in publication PMC11223151 (ACS Omega, 2024).
Converted amounts (≈) assume the structure as drawn. Each block holds one compound with its values, some of them ahead of it.

Assays:
Format in all cases: cell-based
[1] = system: MCF-7 cell line; test: MTT assay, anticancer activity on MCF-7 cell line; conditions: Homo sapiens, MCF7, 48 h
[2] = system: human lymphocytes; test: Comet assay
Method in brief: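 Freshly isolated human lymphocytes from fresh blood were exposed to test compound at 40–0.078 μg/mL. Controls were 20% DMSO (positive) and normal saline (negative). Cells in low-melting agarose went onto slides precoated with normal-melting agarose, then cold lysis overnight, alkaline unwinding at pH >13, and electrophoresis for 30 min at 300 mA, 24 V. Slides were neutralised at pH 7.5 and ethidium bromide-stained. Tail length and head diameter were scored by fluorescence microscopy, damage index by formula, reported as mean ± SD of 3–5 experiments.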

[3] = system: Vero cell line; test: MTT assay, cytotoxicity on Vero; conditions: Chlorocebus sabaeus, 48 h, read-out: IC50 Vero cell line

- IC50 ([1]; read-out: IC50 MCF7 cell line): 11.5 µg/mL (≈ 31.1 µM)
- fragmentation % ([2]; 0.078 μg/mL): 0%
- mean tail length n = 25 ([2]; 0.078 μg/mL): 0.36 ± 0.47
- fragmentation % ([2]; 0.156 μg/mL): 0%
- mean tail length n = 25 ([2]; 0.156 μg/mL): 0.46 ± 0.38
- fragmentation % ([2]; 0.3125 μg/mL): 0%
- mean tail length n = 25 ([2]; 0.3125 μg/mL): 0.57 ± 0.22
- fragmentation % ([2]; 0.625 μg/mL): 0%
- mean tail length n = 25 ([2]; 0.625 μg/mL): 0.54 ± 0.28
- fragmentation % ([2]; 1.25 μg/mL): 0%
- mean tail length n = 25 ([2]; 1.25 μg/mL): 0.68 ± 0.35
- fragmentation % ([2]; 2.5 μg/mL): 0%
- mean tail length n = 25 ([2]; 2.5 μg/mL): 0.68 ± 0.74
- fragmentation % ([2]; 5 μg/mL): 0%
- mean tail length n = 25 ([2]; 5 μg/mL): 1.14 ± 0.72
- fragmentation % ([2]; 10 μg/mL): 4%
- mean tail length n = 25 ([2]; 10 μg/mL): 1.28 ± 0.28
- fragmentation % ([2]; 20 μg/mL): 8%
- mean tail length n = 25 ([2]; 20 μg/mL): 1.31 ± 0.74
- fragmentation % ([2]; 40 μg/mL): 12%
- mean tail length n = 25 ([2]; 40 μg/mL): 1.86 ± 0.73
SMILES: COc1cc(/C=C/C(=O)CC(=O)/C=C/c2ccc(O)c(OC)c2)ccc1O [curcumin]
- inhibition at 40 µg/mL ([1]; read-out: percentage inhibition against MCF7 cell line): 64%
- damage index ([2]; 0.078 μg/mL): 0
- genetic damage index ([2]; 0.078 μg/mL): 0
- damage index ([2]; 0.156 μg/mL): 0
- genetic damage index ([2]; 0.156 μg/mL): 0
- damage index ([2]; 0.3125 μg/mL): 0
- genetic damage index ([2]; 0.3125 μg/mL): 0
- damage index ([2]; 0.625 μg/mL): 0
- genetic damage index ([2]; 0.625 μg/mL): 0
- damage index ([2]; 1.25 μg/mL): 0
- genetic damage index ([2]; 1.25 μg/mL): 0
- damage index ([2]; 2.5 μg/mL): 0
- genetic damage index ([2]; 2.5 μg/mL): 0
- damage index ([2]; 5 μg/mL): 0
- genetic damage index ([2]; 5 μg/mL): 0
- damage index ([2]; 10 μg/mL): 1
- genetic damage index ([2]; 10 μg/mL): 0.04
- damage index ([2]; 20 μg/mL): 2
- genetic damage index ([2]; 20 μg/mL): 0.08
- damage index ([2]; 40 μg/mL): 3
- genetic damage index ([2]; 40 μg/mL): 0.12
- IC50 [3]: 23.2 µg/mL (≈ 63 µM)

- fragmentation % ([2]; positive control, 20%): 100%
SMILES: C[S+](C)[O-] [20% DMSO, Dimethyl sulfoxide]
- damage index ([2]; positive control, 20%): 45
- genetic damage index ([2]; positive control, 20%): 1.8
